Assay results taken from ChEMBL document CHEMBL1144465, “Role of acidic pH in the susceptibility of intraphagocytic methicillin-resistant Staphylococcus aureus strains to meropenem and cloxacillin” (Antimicrob Agents Chemother, 2007).
In brackets after ≈: the same amount, converted by molar mass. Activity calls are given as the source filed them. The calls are words filed in the database; no cut-off is given here.

Tests used:
Staphylococcus aureus [1] = assay: Induction of mecA/16S rRNA ratio in methicillin-resistant Staphylococcus aureus ATCC 33591 at 0.5 times MIC at pH 5.5 after 5 hrs; format: functional
Staphylococcus aureus [2] = assay: Induction of mecA/16S rRNA ratio in methicillin-resistant Staphylococcus aureus ATCC 33591 at 0.5 times MIC at pH 7.4 after 5 hrs; format: functional
Staphylococcus aureus [3] = assay: Antibacterial activity against methicillin-resistant Staphylococcus aureus 459 at pH 5.5; format: functional
Summary of the method: (§1)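 MRSA clinical isolate 459 (penicillinase-negative, mecA-positive) grown in Mueller-Hinton broth with 2% NaCl; MIC determined in broth adjusted to pH 5.5 or 7.4, inoculum 10^6 CFU/ml of exponential-phase bacteria, 24-h incubation.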

Staphylococcus aureus [4] = assay: Antibacterial activity against methicillin-resistant Staphylococcus aureus 459 at pH 7.4; format: functional; summary of the method: as §1
Staphylococcus aureus [5] = assay: Antimicrobial activity against methicillin-susceptible Staphylococcus aureus ATCC 25923 after phagocytosis by human THP1 macrophages assessed as reduction in bacterial count at pH 5.5 after 24 hrs; format: functional, organism-based; details: ATCC 25923, THP-1, 24 h
Staphylococcus aureus [6] = assay: Antimicrobial activity against methicillin-susceptible Staphylococcus aureus ATCC 25923 after phagocytosis by human THP1 macrophages assessed as reduction in bacterial count after 24 hrs; format: functional, organism-based; details: ATCC 25923, THP-1, 24 h
Summary of the method: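 THP-1 human macrophage-like cells allowed to phagocytose S. aureus for 1 h, then exposed 24 h to a wide range of extracellular total-drug concentrations; controls given gentamicin at 0.5× MIC. Response is log10 CFU change from original inoculum; Hill equation fitted by nonlinear regression for EC50, Emax and static concentration; means of three independent determinations.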

Staphylococcus aureus [7] = assay: Reversal bacterial susceptibility against methicillin-resistant Staphylococcus aureus ATCC 33591 after phagocytosis by human THP1 macrophages assessed as bacterial count in presence of 10 mM ammonium chloride after 24 hrs; format: functional, organism-based
Summary of the method: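 Infected THP-1 macrophages (MRSA ATCC 33591) given 10 mM ammonium chloride after phagocytosis together with meropenem 50 mg/liter or cloxacillin 8 mg/liter (total drug), incubated 24 h; controls with gentamicin 0.5× MIC; CFU counted; means of three independent determinations.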

Staphylococcus aureus [8] = assay: Antimicrobial activity against methicillin-susceptible Staphylococcus aureus ATCC 25923 after phagocytosis by human THP1 macrophages assessed as reduction in bacterial count at pH 7.4 after 24 hrs; format: functional, organism-based; details: ATCC 25923, THP-1, 24 h
Staphylococcus aureus [9] = assay: Antimicrobial activity against methicillin-resistant Staphylococcus aureus ATCC 33591 after phagocytosis by human THP1 macrophages assessed as reduction in bacterial count after 24 hrs; details: ATCC 33591, THP-1, 24 h
Staphylococcus aureus [10] = assay: Antimicrobial activity against Staphylococcus aureus assessed as reduction in bacterial count at pH 5.5 after 24 hrs
Staphylococcus aureus [11] = assay: Antimicrobial activity against methicillin-resistant Staphylococcus aureus […] after phagocytosis by human THP1 macrophages assessed as reduction in bacterial count at pH 7.4 after 24 hrs; format: functional, organism-based; details: THP-1, 24 h

SMILES | Ratio (Staphylococcus aureus [1]) | Ratio (Staphylococcus aureus [2]) | MIC (Staphylococcus aureus [3]) | MIC (Staphylococcus aureus [4]) | EC50 (Staphylococcus aureus [5]) | EC50 (Staphylococcus aureus [6]) | Activity (Staphylococcus aureus [7]) | EC50 (Staphylococcus aureus [8]) | EC50 (Staphylococcus aureus [9]) | EC50 (Staphylococcus aureus [10]) | EC50 (Staphylococcus aureus [11])
C[C@@H](O)[C@H]1C(=O)N2C(C(=O)O)=C(S[C@@H]3CN[C@H](C(=O)Nc4cccc(C(=O)O)c4)C3)[C@H](C)[C@H]12 [ERTAPENEM] | 0.67 | 0.79 |  |  |  |  |  |  |  |  | 
CC1(C)S[C@@H]2[C@H](NC(=O)Cc3ccccc3)C(=O)N2[C@H]1C(=O)O [PENICILLIN G] |  |  | 0.03 µg/mL (≈ 0.0897 µM) | 0.25 µg/mL (≈ 0.748 µM) |  |  |  |  |  |  | 
C[C@@H](O)[C@H]1C(=O)N2C(C(=O)O)=C(S[C@@H]3CN[C@H](C(=O)N(C)C)C3)[C@H](C)[C@H]12 [MEROPENEM] |  |  |  |  | 0.2 µg/mL (≈ 0.522 µM) | 0.14 µg/mL (≈ 0.365 µM) | inactive | 0.29 µg/mL (≈ 0.756 µM) | 0.16 µg/mL (≈ 0.417 µM) | 0.33 µg/mL (≈ 0.861 µM) | 
Cc1onc(-c2ccccc2Cl)c1C(=O)N[C@@H]1C(=O)N2[C@@H]1SC(C)(C)[C@@H]2C(=O)O [CLOXACILLIN] |  |  | 0.03 µg/mL (≈ 0.0688 µM) | 0.125 µg/mL (≈ 0.287 µM) | 0.22 µg/mL (≈ 0.505 µM) | 0.27 µg/mL (≈ 0.619 µM) | inactive | 0.35 µg/mL (≈ 0.803 µM) | 0.23 µg/mL (≈ 0.528 µM) | 0.07 µg/mL (≈ 0.161 µM) | 16.9 µg/mL (≈ 38.8 µM)
Cc1onc(-c2ccccc2)c1C(=O)N[C@@H]1C(=O)N2[C@@H]1SC(C)(C)[C@@H]2C(=O)O [OXACILLIN] |  |  | 0.03 µg/mL (≈ 0.0747 µM) | 1 µg/mL (≈ 2.49 µM) |  |  |  |  |  |  | 
